ChEMBL document CHEMBL1135980, “Novel angular benzophenazines: dual topoisomerase I and topoisomerase II inhibitors as potential anticancer agents” (J Med Chem, 2002)

How the values were obtained:
NCI-H69 [1] = test: Cytotoxicity measured using the drug resistant, P-glycoprotein (Pgp) expressing human small cell lung carcinoma cell line H69/LX4; type: functional, cell-based
Procedure, shortened: (§1)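 H69/P (parental) or H69/LX4 (P-glycoprotein-overexpressing) human SCLC cells; compound added, then 5-6 days incubation; proliferation read with Alamar Blue.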

NCI-H69 [2] = test: Cytotoxicity measured using the H69 parental (H69/P) human small cell lung carcinoma cell line; type: functional, cell-based; procedure, shortened: as §1
NCI-H69 [3] = test: Rf is the resistance factor and is the ratio of the IC50 on the resistant cell line over the IC50 on the parental H69/P cell line; type: functional, Homo sapiens
Procedure, shortened: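 Resistance factor computed as IC50 in H69/LX4 (Pgp-overexpressing) divided by IC50 in H69/P. Both IC50s come from a 5-6 day Alamar Blue proliferation assay.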

Row | Compound | IC50 (NCI-H69 [1]) | IC50 (NCI-H69 [2]) | Rf (NCI-H69 [3])
1 | CN(C)CCNC(=O)c1cccc2nc3ccc4cc([N+](=O)[O-])ccc4c3nc12 | 69 nM | 49 nM | 1.4
2 | CN(C)CCCOc1cccc2c1ccc1nc3cccc(C(=O)NCCN(C)C)c3nc12 | 91 nM | 116 nM | 0.8
3 | CN(C)CCNC(=O)c1cccc2nc3ccc4c(OCC#N)cccc4c3nc12 | 24 nM | 28 nM | 0.9
4 | CC(C)Oc1cccc2c1ccc1nc3cccc(C(=O)NCCN(C)C)c3nc12 | 874 nM | 420 nM | 2.1
5 | COc1ccc2c(ccc3nc4cccc(C(=O)NCCN(C)C)c4nc32)c1OC | 804 nM | 436 nM | 1.8
6 | COc1cccc2c1ccc1nc3cccc(C(=O)NC(C)CN(C)C)c3nc12 (stereo not given) | 44 nM | 30 nM | 1.4
7 | COc1cccc2c1ccc1nc3ccc(N)c(C(=O)NCCN(C)C)c3nc12 | 29 nM | 34 nM | 0.85
8 | CCOC(=O)COc1cccc2c1ccc1nc3cccc(C(=O)NCCN(C)C)c3nc12 | 506 nM | 587 nM | 0.9
9 | COc1cc(C(=O)NCCN(C)C)c2nc3c(ccc4c(OC)cccc43)nc2c1 | 25 nM | 19 nM | 1.3
10 | COc1cccc2c1ccc1nc3cccc(C(=O)NC(C)(C)CN(C)C)c3nc12 | 642 nM | 435 nM | 1.5
11 | COc1cccc2c1ccc1nc3cccc(C(=O)NCCN4CCCCC4)c3nc12 | 330 nM | 156 nM | 2.1
12 | CN(C)CCNC(=O)c1cccc2nc3ccc4c(OCCO)cccc4c3nc12 | 235 nM | 303 nM | 0.8
13 | CCN(CC)CCNC(=O)c1cccc2nc3ccc4c(OC)cccc4c3nc12 | 1000 nM | 412 nM | 2.4
14 | COc1cccc2c1ccc1nc3cccc(C(=O)NCC(CN(C)C)N(C)C)c3nc12 (stereo not given) | 480 nM | 126 nM | 3.8
15 | COc1cccc2c1ccc1nc3ccc(O)c(C(=O)NCCN(C)C)c3nc12 | 107 nM | 103 nM | 1
16 | COCCOc1cccc2c1ccc1nc3cccc(C(=O)NCCN(C)C)c3nc12 | 124 nM | 90 nM | 1.4
17 | CN(C)CCNC(=O)c1cccc2nc3ccc4c(N)cccc4c3nc12 | 193 nM | 111 nM | 1.7
18 | CC(=O)Nc1cccc2c1ccc1nc3cccc(C(=O)NCCN(C)C)c3nc12 | > 5000 nM | 468 nM | >10.7
19 | CN(C)CCNC(=O)c1cccc2nc3ccc4c(CO)cccc4c3nc12 | 423 nM | 117 nM | 3.6
20 | CN(C)CCNC(=O)c1cccc2nc3ccc4c(Cl)cccc4c3nc12 | 159 nM | 117 nM | 1.4
21 | CN(C)CCNC(=O)c1cccc2nc3ccc4c(NCC#N)cccc4c3nc12 | 155 nM | 103 nM | 1.5
22 | CN(C)CCNC(=O)c1cccc2nc3ccc4c(C(=O)O)cccc4c3nc12 | > 5000 nM | > 5000 nM | 
23 | CN(C)CCNC(=O)c1cccc2nc3ccc4c(OCC(N)=O)cccc4c3nc12 | 328 nM | 89 nM | 3.7

Row | Compound | IC50 (NCI-H69 [1]) | IC50 (NCI-H69 [2]) | Rf (NCI-H69 [3])
24 | COc1cccc2c1ccc1nc3c(C)ccc(C(=O)NCCN(C)C)c3nc12 | 168 nM | 87 nM | 1.9
25 | COC(=O)C(CN(C)C)NC(=O)c1cccc2nc3ccc4c(OC)cccc4c3nc12 (stereo not given) | > 5000 nM | 468 nM | >10
26 | COc1cccc2c1ccc1nc3cccc(C(=O)NC(CN(C)C)C(=O)O)c3nc12 (stereo not given) | > 5000 nM | 211 nM | >23
27 | COc1cccc2c1ccc1nc3cccc(C(=O)N[C@H](CO)CN(C)C)c3nc12 | 25 nM | 20 nM | 1.2
28 | CN(C)CCNC(=O)c1cccc2nc3ccc4c(S(C)(=O)=O)cccc4c3nc12 | 3810 nM | 1360 nM | 2.8
29 | CCOc1cccc2c1ccc1nc3cccc(C(=O)NCCN(C)C)c3nc12 | 182 nM | 49 nM | 3.7
30 | CN(C)CCNC(=O)c1cccc2nc3ccc4c(OCCN5CCOCC5)cccc4c3nc12 | 236 nM | 99 nM | 2.4
31 | COc1cccc2c1ccc1nc3cc(Cl)cc(C(=O)NCCN(C)C)c3nc12 | 21 nM | 20 nM | 1
32 | COc1cccc2c1ccc1nc3cccc(C(=O)NCCN(CCO)CCO)c3nc12 | 3380 nM | 614 nM | 5.5
33 | CCNC(=O)Oc1cccc2c1ccc1nc3cccc(C(=O)NCCN(C)C)c3nc12 | 103 nM | 64 nM | 1.6
34 | COc1cccc2c1ccc1nc3cccc(C(=O)NC(Cc4ccccc4)CN(C)C)c3nc12 (stereo not given) | 513 nM | 478 nM | 1.1
35 | CC(=O)Oc1cccc2c1ccc1nc3cccc(C(=O)NCCN(C)C)c3nc12 | 67 nM | 24 nM | 2.8
36 | COc1cccc2c1ccc1nc3cccc(C(=O)NC(CN(C)C)C(C)C)c3nc12 (stereo not given) | 25 nM | 35 nM | 0.7
37 | CN(C)CCNC(=O)c1cccc2nc3ccc4ccc(O)cc4c3nc12 | 282 nM | 86 nM | 3.3
38 | CN(C)CCNC(=O)c1cccc2nc3ccc4c(OCc5ccccc5)cccc4c3nc12 | 882 nM | 556 nM | 1.6
39 | CN(C)CCNC(=O)c1cccc2nc3ccc4c(C#N)cccc4c3nc12 | 147 nM | 101 nM | 1.5
40 | COc1cccc2c1ccc1nc3cccc(C(=O)N[C@@H](CN(C)C)[C@H](C)O)c3nc12 | 19 nM | 19 nM | 1
41 | C#CCOc1cccc2c1ccc1nc3cccc(C(=O)NCCN(C)C)c3nc12 | 61 nM | 40 nM | 1.5
42 | COc1cccc2c1ccc1nc3cccc(C(=O)NC(CO)CN(C)C)c3nc12 (stereo not given) | 28 nM | 23 nM | 1.2
43 | COc1cccc2c1ccc1nc3cccc(C(=O)N[C@@H](CN(C)C)C(C)C)c3nc12 | 20 nM | 21 nM | 1
44 | CN(C)CCNC(=O)c1cccc2nc3ccc4c(N(C)C)cccc4c3nc12 | 925 nM | 778 nM | 1.2
45 | CN(C)CCNC(=O)c1cccc2nc3ccc4c(OCC(=O)O)cccc4c3nc12 | > 5000 nM | 3840 nM | >1.3
46 | COc1cccc2c1ccc1nc3cccc(C(=O)N[C@@H]4CCN(C)C4)c3nc12 | 128 nM | 79 nM | 1.6

Row | Compound | IC50 (NCI-H69 [1]) | IC50 (NCI-H69 [2]) | Rf (NCI-H69 [3])
47 | CNCCNC(=O)c1cccc2nc3ccc4c(OC)cccc4c3nc12 | 234 nM | 99 nM | 2.4
48 | COc1cccc2c1ccc1nc3cccc(C(=O)NCCN4CCCC4)c3nc12 | 77 nM | 40 nM | 1.9
49 | COc1ccc2ccc3nc4cccc(C(=O)NCCN(C)C)c4nc3c2c1 | 112 nM | 110 nM | 1
50 | CNS(=O)(=O)c1cccc2c1ccc1nc3cccc(C(=O)NCCN(C)C)c3nc12 | > 5000 nM | 638 nM | >7.8
51 | CSc1cccc2c1ccc1nc3cccc(C(=O)NCCN(C)C)c3nc12 | 94 nM | 121 nM | 0.8
52 | COc1ccc2nc3ccc4c(OC)cccc4c3nc2c1C(=O)NCCN(C)C | 3620 nM | 2640 nM | 1.4
53 | COc1cccc2c1ccc1nc3cccc(C(=O)NCCN4CCOCC4)c3nc12 | 1000 nM | 597 nM | 1.7
54 | COc1cccc2c1ccc1nc3cc(Br)cc(C(=O)NCCN(C)C)c3nc12 | 100 nM | 159 nM | 0.6
55 | CN(C)CCNC(=O)c1c(O)ccc2nc3ccc4c(O)cccc4c3nc12 | 25 nM | 19 nM | 1.3
56 | CN(C)CCNC(=O)c1cccc2nc3ccc4c(OCCCC#N)cccc4c3nc12 | 58 nM | 39 nM | 1.5
57 | CCC(CN(C)C)NC(=O)c1cccc2nc3ccc4c(OC)cccc4c3nc12 (stereo not given) | 118 nM | 107 nM | 1.1
58 | CN(C)CCNC(=O)c1cccc2nc3ccc4ccc([N+](=O)[O-])cc4c3nc12 | 102 nM | 94 nM | 1.1
59 | COC(=O)c1cccc2c1ccc1nc3cccc(C(=O)NCCN(C)C)c3nc12 | 91 nM | 103 nM | 0.9
60 | CNc1ccc2nc3ccc4c(OC)cccc4c3nc2c1C(=O)NCCN(C)C | 143 nM | 127 nM | 1.1
61 | CC(=O)COc1cccc2c1ccc1nc3cccc(C(=O)NCCN(C)C)c3nc12 | 138 nM | 45 nM | 3.1
62 | CN(C)CCNC(=O)c1cccc2nc3ccc4c(N(S(C)(=O)=O)S(C)(=O)=O)cccc4c3nc12 | > 5000 nM | 2140 nM | >2.3
63 | CN(C)CCNC(=O)c1cccc2nc3ccc4c(F)cccc4c3nc12 | 78 nM | 111 nM | 0.7
64 | CN(C)CCNC(=O)c1cccc2nc3ccc4c(NS(C)(=O)=O)cccc4c3nc12 | 4990 nM | 2130 nM | 2.3
65 | COc1cccc2c1ccc1nc3cccc(C(=O)N[C@@H](C)CN(C)C)c3nc12 | 121 nM | 96 nM | 1.3
66 | Cc1cccc2c1ccc1nc3cccc(C(=O)NCCN(C)C)c3nc12 | 98 nM | 117 nM | 0.8
67 | COc1cccc2c1ccc1nc3cccc(C(=O)NCC(O)CN)c3nc12 (stereo not given) | > 5000 nM | 515 nM | >9.7
